# ARFGAP1 inhibitor = inhibits rat ARF GTPase activating protein 1; Arfgap1-stimulated ARF1 GTP hydrolysis, GDP FP detection; inhibition, % at 16.5 µM; hit rate 0.26% among 360,000; AID 651572;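 active = inhibition above a per-plate limit, mean inhibition of low control wells plus 3 SD, cut at about 25% in these data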
# Target sequence (Q62848 1-136 limits assumed): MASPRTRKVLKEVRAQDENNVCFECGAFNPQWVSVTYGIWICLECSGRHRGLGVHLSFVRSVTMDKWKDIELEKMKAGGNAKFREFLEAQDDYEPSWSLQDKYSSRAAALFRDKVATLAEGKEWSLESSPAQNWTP
#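 Material – truncated rat Arfgap1 GAP domain · Buffer or medium – HEPES-based buffer, pH 7.5 · Reagent – human ARF1(Δ1-17)-GTP substrate · Dosing – 16.5 µM single point, 1.26% DMSO · Schedule – GTP hydrolysis reaction 2 h at 25 °C · Technique – GDP detection by fluorescence polarization · Benchmarks – No-Arfgap1 wells (100%) versus DMSO full-reaction wells (0%) · Repeats – single replicate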
# ASAP1 inh = ASAP1 ArfGAP inhibition. Q9ULH1. ASAP1-stimulated ARF1 GTP hydrolysis, GDP FP detection. inhibition, % at 16.5 µM. hit rate 0.19% among 360,000; in the data active = inhibition above about 25%
# Rtt109 Vps75 = inhibitors of Candida albicans Rtt109/Vps75 histone acetyltransferase. hit rate 0.16% among 330,000. purified Rtt109/Vps75, ThioGlo CoA-SH fluorescence, 4 h. Q5AAJ8. inhibition, % at 34.9 µM;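 active = inhibition of at least 50% in every replicate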
# Target sequence (Q5AAJ8 whole entry, looked up): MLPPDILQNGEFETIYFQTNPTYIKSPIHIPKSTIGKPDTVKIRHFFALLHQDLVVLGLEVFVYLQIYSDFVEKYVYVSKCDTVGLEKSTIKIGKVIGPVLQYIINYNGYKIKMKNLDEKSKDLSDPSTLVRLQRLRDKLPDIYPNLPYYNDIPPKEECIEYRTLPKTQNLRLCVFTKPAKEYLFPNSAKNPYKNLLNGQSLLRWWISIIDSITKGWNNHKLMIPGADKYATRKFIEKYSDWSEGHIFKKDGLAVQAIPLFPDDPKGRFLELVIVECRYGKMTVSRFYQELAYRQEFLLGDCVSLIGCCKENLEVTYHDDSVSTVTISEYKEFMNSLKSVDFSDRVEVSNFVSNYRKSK
# FGF22 binding = FGF22 (human) thermal shift binding; activity (Tm shift, normalised), % at 9.99 µM; hit rate 1.5% among 340,000; AID 651658; recombinant FGF22 thermal shift, SYPRO orange fluorescence; percent of sucrose octasulfate shift, DMSO zero;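 active = mean Tm shift, scaled 0 neutral to 100 positive control, at about 1.3% or above, every replicate too, limit read from the data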
# Target sequence (Q9HCT0 whole entry, looked up): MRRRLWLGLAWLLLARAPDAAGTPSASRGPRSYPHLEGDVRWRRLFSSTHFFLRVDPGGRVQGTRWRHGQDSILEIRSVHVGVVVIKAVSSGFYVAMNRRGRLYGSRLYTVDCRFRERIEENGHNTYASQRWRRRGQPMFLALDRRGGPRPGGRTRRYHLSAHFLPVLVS
# Efflux pump inh = blocks antifungal efflux pumps in multiplex yeast assay; S. cerevisiae Candida pump triplex, Nile Red efflux; inhibition, % at 10 µM; hit rate 0.44% among 330,000;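 active = plate passing quality check with inhibition over a set limit, or well fluorescence over plate mean plus 4 SD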;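 note: Nile Red retained in pooled yeast measured as flow cytometry median fluorescence; higher means more Nile Red kept so more efflux inhibition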
# Cmpd fluor yeast = compound fluorescence in yeast efflux pump counter-screen; shares compounds with Efflux pump inh; S. cerevisiae AD/pABC3, flow cytometry; fluorescence ratio to DMSO, % at 10 µM; hit rate 4% among 1,700; AID 588517;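 active = fluorescence ratio to DMSO above its plate's cutoff, the plate mean ratio plus 5 SD, cut at about 210% in these data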;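 note: unstained yeast with no Nile Red so the signal is compound autofluorescence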
# CaMdr1 efflux inh = inhibitors of Candida albicans Mdr1 efflux pump; shares compounds with Efflux pump inh; inhibition, % at 10 µM; hit rate 1% among 1,700; S. cerevisiae AD/CaMDR1, Nile Red efflux, flow cytometry; in the data active = inhibition above about 26%;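 note: higher means more Nile Red retained so more efflux inhibition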
# Cdr2 pump inh = blocks the Candida albicans Cdr2 efflux pump in yeast. shares compounds with Efflux pump inh. S. cerevisiae AD/CaCDR2, Nile Red retention, flow cytometry. Nile Red retention ratio vs DMSO, % at 10 µM. hit rate 4% among 1,700. AID 588520; in the data active = Nile Red retention ratio vs DMSO above about 190%;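 note: higher ratio means more blocking of Cdr2 efflux of the dye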
# Cdr1 pump inh = blocks the Candida albicans Cdr1 efflux pump in yeast. shares compounds with Efflux pump inh. S. cerevisiae AD/CaCDR1, Nile Red efflux, flow cytometry. inhibition, % at 10 µM. hit rate 1% among 1,700. AID 588522;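 active = inhibition above the screen-wide mean plus twice its standard deviation, cut at about 32% in these data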
# Numbers stand for hits; i = inactive; nt = no result given; + = active, no number. Compounds with a hit are over-represented: about 1.9% of the library has one in this group of screens.
SMILES,ARFGAP1 inhibitor,ASAP1 inh,Rtt109 Vps75,FGF22 binding,Efflux pump inh,Cmpd fluor yeast,CaMdr1 efflux inh,Cdr2 pump inh,Cdr1 pump inh
COc1cccc(C(C(=O)NC(C)(C)C)N(C(=O)CCC(=O)Nc2cc(C)on2)C(C)(C)C)c1OC (stereo unspecified),i,i,i,nt,i,i,i,i,i
O=[N+]([O-])c1ccc(N2N=C(c3ccco3)CC2c2ccccc2)cc1 (stereo unspecified),i,i,i,nt,0.5,i,i,i,i
COC(=O)c1ccccc1S(=O)(=O)N(Cc1cc2ccc(OC)cc2[nH]c1=O)CC1CCCO1 (stereo unspecified),i,i,i,nt,i,nt,nt,nt,nt
COC(=O)c1sc(NC(=O)CSc2nnnn2C)nc1C,i,i,i,i,i,nt,nt,nt,nt
CCCOC(=O)c1cccc(NC(=O)COc2ccc([N+](=O)[O-])cc2)c1,i,i,i,i,2.1,i,i,i,i
CC(C)c1ccccc1OCC(=O)NC1CCCc2ccccc21 (stereo unspecified),i,i,i,nt,i,nt,nt,nt,nt
CCOCCCNC(=O)/C(C#N)=C/c1ccc([N+](=O)[O-])o1,i,i,i,i,0.9,i,i,i,i
COc1cc2c(cc1OC)CN(C(=S)Nc1cccc(Cl)c1C)CC2,i,i,i,i,0.7,i,i,i,i
Cc1ccc(NC2=C(Cl)C(=O)OC2NC(=O)c2ccccc2)cc1 (stereo unspecified),i,i,i,nt,i,nt,nt,nt,nt
COc1ccc(CCCc2n[nH]c(=S)n2C)cc1C,i,i,i,i,i,nt,nt,nt,nt
CCCc1nnc(NC(=O)COc2ccc3c(c2)OCO3)s1,i,i,i,i,93,i,i,i,i
Cc1ccc(C)c(NC(=O)C(CC(=O)O)C2CCCO2)c1 (stereo unspecified),i,i,i,i,i,nt,nt,nt,nt
COc1ccc2c(-c3ccc(OCCN4CCCCC4)cc3)c(-c3ccccc3OC)sc2c1,nt,nt,i,nt,i,i,i,i,i
COc1ccc2c(c1)OC[C@H]1[C@H]2N2C(=O)c3ccc(C)cc3NC(=O)[C@@]2(C)[C@H]1c1ccccc1,i,i,i,nt,34.4,i,i,i,i
CNC[C@H]1Oc2c(NS(=O)(=O)c3ccc(OC)cc3)cccc2C(=O)N([C@H](C)CO)C[C@@H]1C,i,i,i,i,i,nt,nt,nt,nt
C[C@@H]1CCCCO[C@@H](CN(C)C)[C@H](C)CN([C@H](C)CO)C(=O)c2cc(NS(C)(=O)=O)ccc2O1,nt,nt,nt,i,nt,nt,nt,nt,nt
Cc1nnc(NC(=O)CSc2ncnc3c2cnn3-c2ccccc2C)s1,i,i,i,nt,i,nt,nt,nt,nt
COc1ccc2c(c1)N(C)/C(=C/c1cccc[n+]1C)S2,i,i,i,i,1.1,i,i,i,i
CCN1CCN(Cc2c(O)ccc3c2O/C(=C\C=C\c2ccccc2OC)C3=O)CC1,i,i,i,nt,24,i,i,i,i
Cc1ccc(C)n1-c1ccc(N2CCOCC2)nc1,nt,nt,i,i,12,i,i,i,i
CCc1nc(N2CCOCC2)c(C#N)c2c1COC(C)(C)C2,i,i,i,nt,i,nt,nt,nt,nt
COc1ccc(C(=O)CC(=O)c2ccc(C(C)(C)C)cc2)cc1,i,i,i,i,nt,nt,nt,nt,nt
COc1ccccc1N1CCN(CC(=O)Nc2ccc(-n3cnnn3)cc2)CC1,i,i,i,i,0.9,i,i,i,i
CCn1c(=NC(=O)C2COc3ccccc3O2)sc2c(C)ccc(OC)c21 (stereo unspecified),i,i,i,i,i,nt,nt,nt,nt
CC1Cc2cc(S(=O)(=O)N3CCCCC3)ccc2N1C(=O)C1CCC1 (stereo unspecified),i,i,i,i,i,i,i,i,i
SMILES,ARFGAP1 inhibitor,ASAP1 inh,Rtt109 Vps75,FGF22 binding,Efflux pump inh,Cmpd fluor yeast,CaMdr1 efflux inh,Cdr2 pump inh,Cdr1 pump inh
CCCOc1cc(N(CC)CC)ccc1/C=C(/C#N)c1nc2ccc(C)cc2[nH]1,i,i,i,i,0.7,241.4,i,i,i
FC(F)(F)c1cc(-c2ccco2)nc(N2CCN(c3ccccc3)CC2)n1,i,i,i,nt,i,nt,nt,nt,nt
O=C(Nc1ccccc1Cl)c1cc(S(=O)(=O)N2CCCCC2)ccc1N1CCOCC1,i,i,60,nt,1.2,i,i,i,i
COc1ccccc1C(=O)COC(=O)c1ccccc1OCC(=O)Nc1ccc(SC(F)F)cc1,i,i,i,i,11,i,i,i,i
Cc1cc(S(=O)(=O)N2CCOCC2)ccc1OCC(=O)Nc1ccc(Br)cc1F,i,i,i,i,0.9,i,i,i,i
CC(C)(C)NC(=O)CN1C(=O)c2cccc3cccc1c23,i,i,nt,i,nt,nt,nt,nt,nt
C[C@H]1CCCCO[C@@H](CN(C)Cc2ccc(C(=O)O)cc2)[C@@H](C)CN([C@@H](C)CO)C(=O)c2cc(NS(=O)(=O)c3cn(C)cn3)ccc2O1,nt,nt,nt,i,nt,nt,nt,nt,nt
CCOC(=O)CCCn1ccc2cc(S(=O)(=O)N3CCCC3)ccc21,i,i,i,i,i,nt,nt,nt,nt
CCC1=NN2C(=N)/C(=C/c3ccc(OS(=O)(=O)c4ccccc4)c(OC)c3)C(=O)N=C2S1,i,i,i,i,i,nt,nt,nt,nt
CCN(CC(=O)Nc1ccc(NC(C)=O)cc1)CC(=O)Nc1ccccc1C(=O)c1ccccc1,i,i,i,i,0.7,i,i,i,i
Cc1ccc2nc3[nH]c(=O)[nH]c(=O)c3c(N)c2c1,i,i,i,i,nt,nt,nt,nt,nt
Cc1cc2nc3n(c2cc1C)CC1CC(C(=O)NCc2ccccc2)N(C)C31 (stereo unspecified),i,i,i,i,i,nt,nt,nt,nt
Cc1cc(C(=O)OCC(=O)NC(C)C)c(C)o1,i,i,i,nt,i,nt,nt,nt,nt
COC(=O)[C@@H](NC(=O)NCc1cccs1)C(C)C,i,i,i,nt,i,nt,nt,nt,nt
O=C(NCCCN1CCOCC1)Nc1ccc(Cc2ccc(NC(=O)NCCCN3CCOCC3)cc2)cc1,i,i,i,i,6.8,i,i,i,i
Cc1cc(C)nc(SCc2nnc(SCC(=O)Nc3ccc(C)c(C)c3)n2Cc2ccco2)n1,i,i,i,nt,1.0,i,i,i,i
CC(=O)Nc1ccc(NC(=O)C2CCN(C(=O)c3ccc([N+](=O)[O-])cc3)CC2)cc1,i,i,i,i,i,nt,nt,nt,nt
O=C(CSc1nnc(Cc2cccs2)n1Cc1ccco1)Nc1ccc(Br)cc1,i,i,i,nt,i,i,i,i,i
CCOC(=O)C(NC(=O)c1cccc(Cl)c1)(Nc1nnc(C)s1)C(F)(F)F (stereo unspecified),i,i,i,nt,9.7,i,i,i,i
Cc1ccc(Cn2nnc3c(=O)[nH]c(C4CCN(S(=O)(=O)c5ccccc5F)CC4)nc32)cc1,i,i,i,i,i,i,i,i,i

# Screens as filed in PubChem.
